What is called IC50 is the midpoint of a concentration-inhibition curve. Usually bioavailability stands for the share of a dose that reaches the circulation, judged against a reference dose that is usually intravenous. By solubility is commonly meant the dissolved amount per volume that the medium holds.

≈ marks a conversion by molar mass, not a printed value. Calls of active or inactive are those of the source. No cut-off for these calls is given here.

Results on two molecules are retold here after ChEMBL document CHEMBL4396869, “Design and Synthesis of Selective Phosphodiesterase 4D (PDE4D) Allosteric Inhibitors for the Treatment of Fragile X Syndrome and Other Brain Disorders” (J Med Chem, 2019).

Data set [1] is described as follows: Drug level in human hepatocytes treated with 2-(4-((2-(3-Chlorophenyl)-6-ethylpyrimidin-4-yl)methyl)phenyl)acetamide assessed as metabolite formation measured after 4 hrs by LC-UV/MS/MS analysis. Type of data set: ADME, cell-based, Hepatocyte. The procedure, abridged: (§1)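 Metabolite identification: cryopreserved hepatocytes from male Wistar rat or human, 0.5×10^6 cells/mL in suspension, incubated 4 h at 37 °C; incubation medium analysed by LC-UV/MS/MS.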

The nature of data set [2]: Drug level in Wistar rat hepatocytes treated with 2-(4-((2-(3-Chlorophenyl)-6-ethylpyrimidin-4-yl)methyl)phenyl)acetamide assessed as metabolite formation measured after 4 hrs by LC-UV/MS/MS analysis. The data set is classed as ADME, cell-based, Hepatocyte. The procedure, abridged: as §1
The next data set concerns the target Cytochrome P450 2C9 (Homo sapiens, UniProt P11712). In words: Inhibition of CYP2C9 (unknown origin) by fluorescence-based assay. Type of data set: ADME. In outline: (§2)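 CYP inhibition run with a fluorescent substrate by a contract laboratory under standard protocols; IC50 reported.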
The nature of data set [3]: Inhibition of recombinant human wild-type His6-tagged PDE4D7 UCR1 domain (S129 residues) expressed in baculovirus infected Sf9 insect cells using cAMP as substrate preincubated for 5 to 10 mins followed by substrate addition and measured for 10 mins by yeast myokinase/pyruvate kinase/lactate dehydrogenase-coupled fluorescence assay.
Data set [4] can be described thus: Inhibition of recombinant human His6-tagged PDE4D7 UCR1 S129D mutant expressed in baculovirus infected Sf9 insect cells using cAMP as substrate preincubated for 5 to 10 mins followed by substrate addition and measured for 10 mins in presence of BSA by yeast myokinase/pyruvate kinase/lactate dehydrogenase-coupled fluorescence assay.
Data set [5] in a line: Ratio of AUC in po dosed mouse brain to plasma. The data set is classed as ADME, organism-based. The procedure, abridged:
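Mice were dosed orally in 5% DMSO, 5% Solutol, 90% PBS. Drug exposure was measured in plasma and brain, and the ratio was taken from brain AUC over plasma AUC.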

Another data set concerns the target Cytochrome P450 2D6 (Homo sapiens, UniProt P10635). Kind of data set: Inhibition of CYP2D6 (unknown origin) by fluorescence-based assay. The data set is classed as ADME. In outline: as §2
The nature of data set [6]: Aqueous kinetic solubility of the compound at pH 7 at 100 uM measured after 1 hr. Type of data set: physicochemical. The settings on record: buffer, pH 7, 1 h.
A short description of data set [7]: Stability in human liver microsomes assessed as parent compound remaining at 1 uM measured after 30 mins by LC-MS/MS analysis. Type of data set: ADME, Microsome. The settings on record: read-out: Stability. The procedure, abridged: (§3)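 Liver microsome stability run by a contract lab using standard protocols. Parent compound remaining measured after 30 min incubation.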
(In general: Liver microsomes are vesicles of endoplasmic reticulum, rich in cytochrome P450 enzymes.)

A short description of data set [8]: Permeability across apical to basal side in MDCK-MDR1 cells. Type of data set: ADME, cell-based, Canis lupus familiaris. The settings on record: dog. In outline: (§4)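 Cellular permeability in MDCK-MDR1 cells, apical-to-basal and basal-to-apical, run by a contract lab using standard protocols. Efflux ratio taken as B-A/A-B.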
Data set [9] is described as follows: Protein binding in dog plasma. The data set is classed as ADME, cell-free, Canis lupus familiaris. The settings on record: read-out: PPB.
Data set [10] in a line: Therapeutic index, ratio of compound effect for induction of emesis in ICR mouse assessed as reduction in ketamine/xylazine-induced duration of anesthesia at 10 to 30 mg/kg, po to compound effect for memory enhancement effect in ICR mouse assessed as improvement in novel object discrimination at 1 to 3 mg/kg, po. The data set is classed as toxicity, organism-based. The settings on record: in vivo. In outline: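 Male ICR mice (25–30 g) were gavaged with compound in 5% DMSO, 5% Solutol in PBS. Object recognition ran as 10 min habituation on day 1, 5 min training on day 2 and 5 min testing on day 3, scored as d2 = (b−a)/(a+b). Thirty minutes after an oral dose, ketamine 80 mg/kg plus xylazine 10 mg/kg was given IP, and anesthesia duration was timed from loss to return of the righting reflex. The index compares effective doses in the two tests.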

Data set [11] is described as follows: Inhibition of recombinant human His6-tagged PDE4D7 UCR1 S129D mutant expressed in baculovirus infected Sf9 insect cells using cAMP as substrate preincubated for 5 to 10 mins followed by substrate addition and measured for 10 mins by yeast myokinase/pyruvate kinase/lactate dehydrogenase-coupled fluorescence assay.
Data set [12] in a line: Protein binding in mouse plasma. The data set is classed as ADME, cell-free. The settings on record: read-out: PPB.
A short description of data set [13]: Permeability across basal to apical side in MDCK-MDR1 cells. The data set is classed as ADME, cell-based, Canis lupus familiaris. The settings on record: dog. The procedure, abridged: as §4
Data set [14] deals with Mus musculus. In words: Memory enhancement effect in ICR mouse assessed as improvement in novel object discrimination at 1 to 3 mg/kg, po administered via gavage measured for 5 mins by open field test. The data set is classed as functional, organism-based. In outline: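 Male ICR mice (25–30 g), dosed by oral gavage in 5% DMSO, 5% Solutol in PBS. Three phases in an open field box: 10 min habituation on day 1, 5 min training with identical objects on day 2, 5 min test with familiar and novel objects on day 3 (24 h delay). Exploration times recorded; discrimination index d2 = (b − a)/(a + b).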

Data set [15] is described as follows: Protein binding in rat plasma. The data set is classed as ADME, cell-free. The settings on record: read-out: PPB.
The nature of data set [16]: Half life in po dosed mouse plasma. Type of data set: ADME, organism-based. The settings on record: in vivo.
In the next data set the target is Cytochrome P450 2C19 (Homo sapiens, UniProt P33261). In words: Inhibition of […] (unknown origin) by fluorescence-based assay. The data set is classed as ADME. The procedure, abridged:
as §2

Data set [17] is described as follows: Oral bioavailability in mouse. The data set is classed as ADME, organism-based. The settings on record: in vivo.
The nature of data set [18]: Stability in Wistar rat hepatocytes assessed as parent compound remaining measured after 4 hrs by LC-UV/MS/MS analysis. The data set is classed as ADME, cell-based, Hepatocyte. The settings on record: read-out: Stability. In outline:
(§5)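 Metabolite identification run with cryopreserved hepatocytes from male Wistar rats and from humans, 0.5×10^6 cells/mL in suspension, incubated 4 h at 37 °C. Incubation medium analysed by LC-UV/MS/MS.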

Data set [19] is described as follows: Stability in mouse liver microsomes assessed as parent compound remaining at 1 uM measured after 30 mins by LC-MS/MS analysis. The data set is classed as ADME, Microsome. The settings on record: read-out: Stability. In outline:
as §3

Data set [20] can be described thus: Stability in rat liver microsomes assessed as parent compound remaining at 1 uM measured after 30 mins by LC-MS/MS analysis. The settings on record: read-out: Stability. Type of data set: ADME, Microsome. In outline: as §3
Data set [21] can be described thus: Stability in human hepatocytes assessed as parent compound remaining measured after 4 hrs by LC-UV/MS/MS analysis. Type of data set: ADME, cell-based, Hepatocyte. The settings on record: read-out: Stability. In outline: as §5
Data set [22] is filed under the species Homo sapiens. Kind of data set: Selectivity ratio of IC50 for recombinant human His6-tagged PDE4B1 UCR1 S133D mutant expressed in baculovirus infected Sf9 insect cells to IC50 for recombinant human His6-tagged PDE4D7 UCR1 S129D mutant expressed in baculovirus infected Sf9 insect cells.
Data set [23] can be described thus: Protein binding in human plasma. The settings on record: read-out: PPB. Type of data set: ADME, cell-free.
The nature of data set [24]: Stability in dog liver microsomes assessed as parent compound remaining at 1 uM measured after 30 mins by LC-MS/MS analysis. Type of data set: ADME, Canis lupus familiaris, Microsome. The settings on record: read-out: Stability. The procedure, abridged:
as §3

Data set [25] has as its target 3',5'-cyclic-AMP phosphodiesterase 4B (Homo sapiens, UniProt Q07343, S133D). Kind of data set: Inhibition of recombinant human His6-tagged PDE4B1 UCR1 S133D mutant expressed in baculovirus infected Sf9 insect cells using cAMP as substrate preincubated for 5 to 10 mins followed by substrate addition and measured for 10 mins by yeast myokinase/pyruvate kinase/lactate dehydrogenase-coupled fluorescence assay.

A short description of data set [26]: Half life in po dosed mouse brain. Type of data set: ADME, organism-based. The settings on record: in vivo.
Data set [27] is filed under the species Homo sapiens. Kind of data set: Selectivity ratio of IC50 for recombinant human wild-type His6-tagged PDE4D7 UCR1 domain (S129 residues) expressed in baculovirus infected Sf9 insect cells to IC50 for recombinant human His6-tagged PDE4D7 UCR1 S129D mutant expressed in baculovirus infected Sf9 insect cells.
Data set [28] is described as follows: Solubility of the compound in FaSSIF. Type of data set: physicochemical. The settings on record: simulated gi fluid. In outline:
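Kinetic solubility measured in fasted state simulated intestinal fluid (FaSSIF), run by a contract lab using standard protocols.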

A short description of data set [29]: Efflux ratio of permeability across basal to apical side over apical to basal side in MDCK-MDR1 cells. The data set is classed as ADME, cell-based, Canis lupus familiaris. The settings on record: dog.
Data set [30] relates to Mus musculus. In words: Induction of emesis in ICR mouse assessed as reduction in ketamine/xylazine-induced duration of anesthesia at 10 to 30 mg/kg, po pretreated for 30 mins followed by ketamine/xylazine addition. The settings on record: in vivo. The data set is classed as organism-based. The procedure, abridged: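 Male ICR mice, 25–30 g. Test agents given by oral gavage in 5% DMSO, 5% Solutol in PBS, or rolipram IP; ketamine (80 mg/kg) plus xylazine (10 mg/kg) IP given 30 min after PO or 15 min after IP dosing. Endpoint: time from loss to return of righting reflex.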

Data set [31] can be described thus: Stability in monkey liver microsomes assessed as parent compound remaining at 1 uM measured after 30 mins by LC-MS/MS analysis. Type of data set: ADME, Macaca mulatta, Microsome. The settings on record: rhesus monkey, read-out: Stability. The procedure, abridged: as §3
The target of the next data set is Cytochrome P450 3A4 (Homo sapiens, UniProt P08684). Kind of data set: Inhibition of CYP3A4 (unknown origin) by fluorescence-based assay. Type of data set: ADME. The procedure, abridged:
as §2

Sequence of Cytochrome P450 3A4 (P08684 whole entry): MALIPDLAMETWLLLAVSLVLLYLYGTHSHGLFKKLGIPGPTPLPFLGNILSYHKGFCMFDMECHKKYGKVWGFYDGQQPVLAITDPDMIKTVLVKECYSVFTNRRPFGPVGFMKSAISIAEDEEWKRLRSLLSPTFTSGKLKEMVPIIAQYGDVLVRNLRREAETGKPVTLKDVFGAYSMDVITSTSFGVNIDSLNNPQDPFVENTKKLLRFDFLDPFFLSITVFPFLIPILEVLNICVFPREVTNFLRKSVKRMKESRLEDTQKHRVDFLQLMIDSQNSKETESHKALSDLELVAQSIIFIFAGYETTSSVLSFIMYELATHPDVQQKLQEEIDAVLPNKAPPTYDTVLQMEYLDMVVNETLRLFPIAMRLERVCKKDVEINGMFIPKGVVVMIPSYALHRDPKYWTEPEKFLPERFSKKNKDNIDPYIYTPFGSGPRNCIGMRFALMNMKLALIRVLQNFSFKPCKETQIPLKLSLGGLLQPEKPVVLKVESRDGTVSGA
Sequence of Cytochrome P450 2D6 (P10635 whole entry): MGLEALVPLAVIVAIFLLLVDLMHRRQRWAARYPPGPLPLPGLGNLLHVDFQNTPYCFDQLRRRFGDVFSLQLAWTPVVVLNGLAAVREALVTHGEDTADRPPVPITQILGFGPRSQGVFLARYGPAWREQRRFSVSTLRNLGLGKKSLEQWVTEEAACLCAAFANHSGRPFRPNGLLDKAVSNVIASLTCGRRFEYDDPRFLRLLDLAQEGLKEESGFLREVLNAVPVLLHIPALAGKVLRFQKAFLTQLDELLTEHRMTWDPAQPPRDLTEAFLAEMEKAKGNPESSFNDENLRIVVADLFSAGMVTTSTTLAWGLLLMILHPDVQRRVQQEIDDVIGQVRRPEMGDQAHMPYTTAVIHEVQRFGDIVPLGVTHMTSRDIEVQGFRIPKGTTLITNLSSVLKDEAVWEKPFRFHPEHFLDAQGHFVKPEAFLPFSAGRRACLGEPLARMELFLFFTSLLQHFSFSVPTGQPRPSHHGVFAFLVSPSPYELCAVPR
Sequence of Cytochrome P450 2C19 (P33261 whole entry): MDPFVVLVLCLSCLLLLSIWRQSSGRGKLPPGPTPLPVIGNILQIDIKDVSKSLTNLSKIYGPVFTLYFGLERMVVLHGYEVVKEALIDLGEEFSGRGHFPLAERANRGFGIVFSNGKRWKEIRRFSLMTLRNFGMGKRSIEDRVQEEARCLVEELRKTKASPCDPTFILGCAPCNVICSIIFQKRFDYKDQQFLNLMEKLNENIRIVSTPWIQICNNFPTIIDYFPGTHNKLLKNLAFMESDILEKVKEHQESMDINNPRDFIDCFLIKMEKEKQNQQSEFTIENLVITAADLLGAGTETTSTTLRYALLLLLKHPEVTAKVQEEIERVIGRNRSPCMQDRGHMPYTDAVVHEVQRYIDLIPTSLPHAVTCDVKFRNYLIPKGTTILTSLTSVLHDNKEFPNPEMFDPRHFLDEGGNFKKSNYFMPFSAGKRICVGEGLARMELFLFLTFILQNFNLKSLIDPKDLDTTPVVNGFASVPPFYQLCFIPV
Sequence of 3',5'-cyclic-AMP phosphodiesterase 4B (Q07343 whole entry S133D): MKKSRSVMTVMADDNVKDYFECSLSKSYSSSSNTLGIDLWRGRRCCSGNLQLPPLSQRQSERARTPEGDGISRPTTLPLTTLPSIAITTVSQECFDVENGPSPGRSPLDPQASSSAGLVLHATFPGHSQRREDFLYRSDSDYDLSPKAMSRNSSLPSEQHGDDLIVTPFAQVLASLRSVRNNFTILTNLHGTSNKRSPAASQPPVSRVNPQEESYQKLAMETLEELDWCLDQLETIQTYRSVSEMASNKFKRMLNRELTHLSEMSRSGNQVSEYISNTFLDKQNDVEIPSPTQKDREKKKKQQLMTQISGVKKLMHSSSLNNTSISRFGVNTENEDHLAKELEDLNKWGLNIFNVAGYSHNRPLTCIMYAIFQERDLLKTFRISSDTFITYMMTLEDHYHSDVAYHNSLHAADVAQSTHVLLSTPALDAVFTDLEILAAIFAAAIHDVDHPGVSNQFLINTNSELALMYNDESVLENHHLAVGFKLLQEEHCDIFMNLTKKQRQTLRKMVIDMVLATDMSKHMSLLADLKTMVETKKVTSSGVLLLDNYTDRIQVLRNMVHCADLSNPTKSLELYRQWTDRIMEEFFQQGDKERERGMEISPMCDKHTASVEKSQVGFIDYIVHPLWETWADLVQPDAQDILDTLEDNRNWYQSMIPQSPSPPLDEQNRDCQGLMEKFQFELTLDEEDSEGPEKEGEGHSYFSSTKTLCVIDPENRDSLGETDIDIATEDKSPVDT
Sequence of Cytochrome P450 2C9 (P11712 whole entry, the tested form may be a part): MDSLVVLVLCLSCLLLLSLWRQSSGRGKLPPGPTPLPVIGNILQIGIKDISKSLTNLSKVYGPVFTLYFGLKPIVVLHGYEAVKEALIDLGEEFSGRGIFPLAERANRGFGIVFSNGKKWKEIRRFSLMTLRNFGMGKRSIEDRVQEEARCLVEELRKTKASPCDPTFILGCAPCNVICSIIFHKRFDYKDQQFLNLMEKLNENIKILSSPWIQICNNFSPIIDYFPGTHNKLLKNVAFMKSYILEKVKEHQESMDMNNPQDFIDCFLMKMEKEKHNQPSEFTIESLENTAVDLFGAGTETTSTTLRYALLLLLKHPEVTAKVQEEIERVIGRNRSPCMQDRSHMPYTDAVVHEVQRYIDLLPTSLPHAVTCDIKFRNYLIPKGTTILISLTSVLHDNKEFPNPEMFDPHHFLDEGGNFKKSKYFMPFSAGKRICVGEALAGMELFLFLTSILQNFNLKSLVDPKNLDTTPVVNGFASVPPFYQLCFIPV

As for `CCc1cc(Cc2ccc(CC(=O)O)cc2)nc(-c2cccc(Cl)c2)n1`, the Drug metabolism entry in [1] and in data set [2] was “Metabolite_Detected” each time.

For `CCc1cc(Cc2ccc(CC(N)=O)cc2)nc(-c2cccc(Cl)c2)n1`, the IC50 on Cytochrome P450 2C9 was more than 100 µM; in [3], 0.313 µM; on Cytochrome P450 2D6, more than 100 µM; in data set [11], 0.0017 µM; against Cytochrome P450 2C19, 29 µM; in [25], 0.225 µM. The 50% inhibitory concentration (IC50) at Cytochrome P450 3A4 amounted to 5.9 µM. For the same molecule, the inhibition result in [4] was “Active”. The “Ratio AUC” value in [5] was 2.7. The Kinetic_solubility in data set [6] is less than 1.6 µM. Besides, the remaining at 0.5 h, 1 µM in data set [7], in [19], in data set [20], in data set [24] and in data set [31] was 54 to 90% throughout. The figures for the permeability in [8] and in data set [13] were 24.1 ×10⁻⁶ cm/s and 22 ×10⁻⁶ cm/s, respectively. Further, the fraction unbound in data set [9], in data set [12], in data set [15] and in [23] was 0.002 to 0.005 in each case. The selectivity ratio in data set [10] was found to be 10. The outcome with Mus musculus [14] was Active. Besides, the t1/2 in [16] was 27.6 min; in data set [26], 26.4 min. The molecule further showed a bioavailability in data set [17] of 53%. The remaining at 4 h in data set [18] turned out to be 66.8%; in [21], 93.2%. Also, the values for the Ratio IC50 in the data set filed under Homo sapiens [22] and in the data set listed under Homo sapiens [27] were 132 and 184, respectively. Besides, the solubility in data set [28] is 100 µM (≈ 36.6 µg/mL). Further, the Ratio in data set [29] is on record as 0.9. The Activity result with Mus musculus [30] is listed as “Toxic”.
